The RNAGym collection of RNA variant scans (doi:10.1126/science.aae0568)
Variants at the floor of the assay were thinned out.

B1: tRNA (parent)
chain: GUUCCGUUGGCGUAAUGGUAACGCGUCUCCCUCCUAAGGAGAAGACUGCGGGUUCGAGUCCCGUACGGAACG

Variants of: B1
Test: yeast fitness relative to wild type (ratio to wild type); higher = fitter; tRNA-Arg(CCU), competitive growth, 37 C, YPD
In short: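 The tRNA-Arg(CCU) gene variants were made by chemical synthesis with a 3% per-site mutation rate at 69 sites and inserted at the native genomic locus of Saccharomyces cerevisiae. After pooling, the strains were competed in YPD at 37°C for 24 hours in six parallel replicates. Gene amplicons from the start population and each end population were read by 100-nucleotide paired-end sequencing, and Darwinian fitness relative to wild type was taken from genotype frequency changes. Genotypes needed ≥ 100 starting reads, and estimates < 0.5 were set to 0.5.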

Question: For GUUCCGUUGGCGUAAUGGUAACGCGUCUCCCCCCUAAGGAGAAGACUGCGGGUUUGAGUCCCGUACGGCACG, which yeast fitness is on record?
Answer: Its yeast fitness is 0.63.

Question: With GUUCCGUUGGCGUAAUGGUAACGCGUCUCCCCCCUACGGAGAAGACUGCGGGUUCGAGUCCCGUACGGAACG as the variant, how does the yeast fitness read?
Answer: The yeast fitness was 0.771.

Question: Which yeast fitness does the source give for GUUCCGUUGGCGUAAUGGUAACGCGUCUCCCCCCUAUGGAGAAGACUGCGGGUUCGAGUCCCGUACGGAACG here?
Answer: Its yeast fitness is 0.729.

Question: Which yeast fitness does the source give for GUUCCGUUGGCGUAAUGGUAACGCGUCUCCCACCUAAGGAGAAGACUGCGGGUACGAGUCCCGUACGGAACG here?
Answer: The yeast fitness was no more than 0.5.

Question: Which yeast fitness does the source give for GUUCCGUUGGCGUAAUGGUAACGCGUCUCCCCCCUAAGGACAAGACUGCGGGUUCGAGUCCCGUACGGAACG here?
Answer: Its yeast fitness is 0.931.

Question: With GUUCCGUUGGCGUAAUGGUAACGCGUCUCCCCCUUAAGGAGAAGACUGCGGGUUCGAGUCCCGUACGGAACG as the variant, how does the yeast fitness read?
Answer: Its yeast fitness is 0.788.

Question: Which yeast fitness does the source give for GUUCCGUUGGCGUAAUGGUAACGCGUCUCCCCCCUAAGGAGAGGGCUGCGGGUUCGAGUCCCGUACGGAACG here?
Answer: Its yeast fitness is 0.608.

Question: Which yeast fitness does the source give for GUUCCGUUGGCGUAAUGGUAACGCGUCUCCCCCCUAACGAGAAGACUGCGGGUUCGAGUCCCGUACGCAACG here?
Answer: The yeast fitness was no more than 0.5.

Question: Which yeast fitness does the source give for GUUCCGUUGGCGUAAUGGUAACGCGUCUCCCCCCUAAGGAGAAGUCUGCGGAUUCGAGUCCCGUACGGAUCG here?
Answer: Its yeast fitness is no more than 0.5.

Question: With GUUCCGUUGGCGUAAUGGUAACGCGUCUCCCCCCUAAGGAGACGACUGCGGGUUCGAGUCCCGUACGGGACG as the variant, how does the yeast fitness read?
Answer: The yeast fitness was no more than 0.5.

Question: Which yeast fitness does the source give for GUUCCGUUGGCGUAAUGGUAACGCGUCUCCCCCCUGAGGAGAAGACUGCGGGUUCGAGUCCCAUACGGAACG here?
Answer: The yeast fitness was 0.628.

Question: For GUUCCGUUGGCGUAAUGGUAACGCGUCUCCCCCCUAAGGAGAAGACUGCGGGUUUGAGUCCUGUACGGAACG, which yeast fitness is on record?
Answer: Its yeast fitness is 0.653.

Question: Which yeast fitness does the source give for GUUCCGUUGGCGUAAUGGUAACGCGUCUCCCACCUAAGGAGAAGACUGCGGGUUUGAGUCCCGUACGGAACG here?
Answer: Its yeast fitness is 0.501.

Question: Which yeast fitness does the source give for GUUCCGUUGGCGUAAUGGUAACGCGUCUCCCCCCUAAGGAGUAGACUGCGGGUUCGAGUCCCGUACGGAACG here?
Answer: The yeast fitness was 0.974.

Question: With GUUCCGUUGGCGUAAUGGUAACGCGUCUCCCACCUAAGGAGAAGACUGCGGCUUCGAGUCCCGUACGGAACG as the variant, how does the yeast fitness read?
Answer: The yeast fitness was no more than 0.5.

Question: Which yeast fitness does the source give for GUUCCGUUGGCGUAAUGGUAACGCGUCUCCCCCUUAAGGAGAACACUGCGGGUUCGAGUCCCGUACGGAACG here?
Answer: Its yeast fitness is no more than 0.5.

Question: For GUUCCGUUGGCGUAAUGGUAACGCGUCUCCCCCCUAAGGUGAAGACUGCGGGUUGGAGUCCCGUACGGAACG, which yeast fitness is on record?
Answer: Its yeast fitness is 0.703.

Question: With GUUCCGUUGGCGUAAUGGUAACGCGUCUCCCCCCUAAGGAGAAGACUGUGGGUUCGAGUCCCGUGCGGAACG as the variant, how does the yeast fitness read?
Answer: Its yeast fitness is 0.778.

Question: With GUUCCGUUGGCGUAAUGGUAACGCGUCUCCCCCCUAAGGAGAAGACUGUGGGUUCGAGUCCCGUCCGGAACG as the variant, how does the yeast fitness read?
Answer: The yeast fitness was 0.793.

Question: With GUUCCGUUGGCGUAAUGGUAACGCGUCUCCCCACUAAGGAGAAGACUGCGGGUUCGAGUCCCGUACGGAACG as the variant, how does the yeast fitness read?
Answer: Its yeast fitness is 0.628.

Question: Which yeast fitness does the source give for GUUCCGUUGGCGUAAUGGUAACGCGUCUCCCACCUAAGGACAAGACUGCGGGUUCGAGUCCCGUUCGGAACG here?
Answer: Its yeast fitness is no more than 0.5.

Question: For GUUCCGUUGGCGUAAUGGUAACGCGUCUCCCCCCUAAGGAGAAGACUGCGGGUUCGAGUCCCGUACGGAUCG, which yeast fitness is on record?
Answer: The yeast fitness was 0.935.

Question: Which yeast fitness does the source give for GUUCCGUUGGCGUAAUGGUAACGCGUCUCCCCCCUAAGGAGAAGACUGCGGGUUCGAGUCCCGUACGGACCG here?
Answer: The yeast fitness was 0.991.

Question: For GUUCCGUUGGCGUAAUGGUAACGCGUCUCCCACCUAAGGAGAAGACUGCGGGUUCGAGUCCCUAUCGGAACG, which yeast fitness is on record?
Answer: The yeast fitness was 0.634.

Question: For GUUCCGUUGGCGUAAUGGUAACGCGUCUCCCACCUAAGGAGAAGAUUGCGGGUUCGAGUCCCCUACGGAACG, which yeast fitness is on record?
Answer: Its yeast fitness is no more than 0.5.

Question: For GUUCCGUUGGCGUAAUGGUAACGCGUCUCCCCCCUAAGGAGAGGACUGCGGGUUCGAGUCCCGUCCGGAACG, which yeast fitness is on record?
Answer: Its yeast fitness is 0.913.

Question: For GUUCCGUUGGCGUAAUGGUAACGCGUCUCCCCUCUAAGGAGAAGACUGCGGGUUCGAGUCCUGUGCGGAACG, which yeast fitness is on record?
Answer: Its yeast fitness is 0.58.

Question: With GUUCCGUUGGCGUAAUGGUAACGCGUCUCCCCCCUAAGGAGACGACUGCGGGUUCGAGUCCCGUACGGAACG as the variant, how does the yeast fitness read?
Answer: The yeast fitness was 0.83.

Question: For GUUCCGUUGGCGUAAUGGUAACGCGUCUCCCCCCUAAGGAGACGACUGCGGGUUCGAGUCCCGUUCGGAACG, which yeast fitness is on record?
Answer: Its yeast fitness is 0.503.

Question: Which yeast fitness does the source give for GUUCCGUUGGCGUAAUGGUAACGCGUCUCCCCCCUAACGAGAAGACUGCGGCUUCGAGUCCCGUACGGAACG here?
Answer: The yeast fitness was no more than 0.5.

Question: Which yeast fitness does the source give for GUUCCGUUGGCGUAAUGGUAACGCGUCUCCCCCCUAACGAGAAGACUGCAGGUUCGAGUCCCGUACGGAGCG here?
Answer: Its yeast fitness is no more than 0.5.

Question: With GUUCCGUUGGCGUAAUGGUAACGCGUCUCCCCCCUAAGGGGAAGACUGCGGGUUCGAGUCCGGUACGACACG as the variant, how does the yeast fitness read?
Answer: The yeast fitness was no more than 0.5.

Question: Which yeast fitness does the source give for GUUCCGUUGGCGUAAUGGUAACGCGUCUCCCCCCUAAGCAGAAGACUGCCGGUUCGAGUCCCGUACGGAACG here?
Answer: The yeast fitness was no more than 0.5.

Question: For GUUCCGUUGGCGUAAUGGUAACGCGUCUCCCCCCUAAGGAGAAGACUGCGGGUUCGGGUCCCGUACGGAACG, which yeast fitness is on record?
Answer: The yeast fitness was 0.861.

Question: With GUUCCGUUGGCGUAAUGGUAACGCGUCUCCCCCCUAAGGAGAAGACUGCGGGUUCGAGUCCCGUACGGAACG as the variant, how does the yeast fitness read?
Answer: Its yeast fitness is 0.966.

Question: For GUUCCGUUGGCGUAAUGGUAACGCGUCUCCCCCCUAAGGAGAAGUGUGCGGGUUCGAGUCCCGUACGGCACG, which yeast fitness is on record?
Answer: The yeast fitness was no more than 0.5.

Question: For GUUCCGUUGGCGUAAUGGUAACGCGUCUCCCCCCUAAGGUGAAGACUGCGGGUUACAGUCCCGUACGGAACG, which yeast fitness is on record?
Answer: The yeast fitness was no more than 0.5.

Question: For GUUCCGUUGGCGUAAUGGUAACGCGUCUCCCCUCUAAGGAGUAGACUGCGGGUUCGGGUCCCGUACGGAACG, which yeast fitness is on record?
Answer: Its yeast fitness is no more than 0.5.
